Hits are enriched below; roughly 2.6% of the tested compounds scored in any of these assays.
MC4R antagonist: human MC4R antagonism in cAMP assay | P32245 | MC4R-expressing cells, MTII-stimulated cAMP, LANCE TR-FRET | inhibition, % at 6.5 µM | hit rate 0.48% among 360,000;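 active = inhibition above its plate's cutoff, the mean of tested wells on that plate plus 3 SD, cut at about 29% in these data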;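 also: 0% = Melanotan II alone and 100% = Melanotan II plus saturating MCL0020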
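Assay system: human MC4R-expressing U2OS cells; reagent: Melanotan II stimulation of cells; dosing: 6.5 µM single dose; timing: compound 30 min, challenge 1 h, detection 1 h; signal: TR-FRET cAMP assay; replicates: one well per compound, no replicates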
Exocytosis inh: lytic granule exocytosis inhibition; AID 651702; hit rate 0.66% among 360,000; inhibition, % at 10 µM; TALL-104 LAMP-1 surface exposure, flow cytometry; cells stimulated with thapsigargin and PMA;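 active = inhibition above about 55%, limit read from the data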
MC4R barr agon: activates human MC4R beta-arrestin recruitment; P32245; AID 540308; U2OS MC4R beta-arrestin complementation, luminescence; percent of melanotan II response, DMSO zero; activation, % at 8.9 µM; hit rate 0.98% among 360,000;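 active = activation above a per-plate cutoff, the mean activation of sample wells on that plate plus 3 SD, cut at about 8% in these data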
Tb MetRS inh: blocks T. brucei methionyl-tRNA synthetase activity; purified T. brucei MetRS, ATP depletion, Kinase-Glo luminescence; inhibition, % at 11.9 µM; hit rate 0.4% among 360,000;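 active = inhibition above a per-plate cutoff of the control wells' mean inhibition plus 3 SD, cut at about 5.5% in these data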;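 also: 0% = DMSO wells median and 100% = median of wells with control inhibitor compound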
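Dosing: 11.9 µM single point; system: parasite MetRS enzyme; technique: luminescence of leftover ATP; times: 15 min enzyme-compound preincubation, 2 h reaction, 10 min detection, 25 °C; replicates: each compound tested once; read-out basis: percent inhibition relative to median high and low control wells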
ABCB6 inh 2: blocks the human ABCB6 transporter; K562-ABCB6 porphyrin accumulation, flow cytometry, 1 h; active compounds read low; Q9NP58; AID 602162; fluorescence ratio to DMSO, % at 10 µM; hit rate 0.19% among 360,000;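 active = fluorescence ratio to DMSO below 75%, the collection mean minus 3 SD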;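 also: signal is porphyrin accumulated inside mitochondria; 100% equals median channel fluorescence of DMSO control wells; lower ratio means ABCB6 inhibition with less porphyrin fluorescence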
iPSC survival up: hiPSC single-cell survival enhancement | ATPlite luminescence; 100% = ROCK inhibitor wells, 0% = DMSO | survival enhancement, % at 20 µM | hit rate 0.044% among 360,000 | AID 602274; in the data active = survival enhancement above about 18%;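 also: cells exposed to compounds for 16 hours before the ATP read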
MC4R barr ag: human MC4R beta-arrestin agonism confirmation; U2OS MC4R beta-arrestin recruitment, luminescence; scaled DMSO 0%, Melanotan II 100%; shares compounds with MC4R barr agon; hit rate 31% among 2,400; AID 602192; activation, % at 8.9 µM;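 active = mean activation across replicates above the hit cutoff set in the earlier primary screen, cut at about 8% in these data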
MOR-DOR barr ag: OPRM1-OPRD1 heterodimer agonism counter-screen; shares compounds with MC4R barr agon; hit rate 5.8% among 2,400; activation, % at 9.2 µM; U2OS PathHunter beta-arrestin, beta-gal luminescence; percent of deltorphin B response, DMSO zero;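 active = mean activation across replicates exceeds the hit threshold derived in the earlier primary screen, cut at about 18% in these data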;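 also: 100% = deltorphin B at 0.9 µM final and 0% = DMSO alone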
* marks the source's active call; other numbers are inactive results; · = no result shown.

SMILES | MC4R antagonist | Exocytosis inh | MC4R barr agon | Tb MetRS inh | ABCB6 inh 2 | iPSC survival up | MC4R barr ag | MOR-DOR barr ag
Cc1cc(C)c2oc(-c3ccc(C)c(NC(=S)NC(=O)c4cccs4)c3)nc2c1 | 3 | 1 | -2 | 0 | 98 | -1 | · | ·
CSc1nnnn1-c1c(C)cccc1C | -1 | -3 | -1 | -1 | 99 | -1 | · | ·
COc1cc(C)c(/C=C(\C#N)C(=O)Nc2cccc(C)c2)cc1C(C)C | 5 | -2 | 13* | -1 | 93 | -2 | 5 | 4
NC(c1ccccc1)c1csc(NC(=O)Nc2cccc(Cl)c2)n1 (stereo unspecified) | -7 | -6 | 12* | 0 | 100 | -2 | 13* | 13
CCN(c1ccc(OC)cc1)S(=O)(=O)c1nnc(NC(=O)C2CCCCC2)s1 | 4 | -5 | 12* | 0 | 100 | 1 | 1 | 7
CCOC(=O)CSc1c(-c2ccc(Cl)cc2)[nH]c2ccccc12 | 12 | 1 | 11* | 0 | 98 | -2 | 4 | 14
CCOc1ccc2[nH]c(C)c(CN3CCOCC3)c(=O)c2c1 | 4 | -5 | -1 | 0 | 99 | -1 | · | ·
Cc1ccc(C(=O)NNC(=O)Cn2ccc(C(F)(F)F)n2)o1 | 3 | 0 | 3 | -1 | 94 | 0 | · | ·
CCOc1ccc(OCCSc2nc3ccccc3c(=O)[nH]2)cc1 | 1 | 0 | 9.6* | -1 | 100 | -1 | 0 | 7
Cc1cc(C)c2sc(N(CCCN(C)C)C(=O)COc3ccc(Cl)cc3)nc2c1 | 1 | 34 | 11* | -1 | 95 | 0 | 25* | 18
O=C1CN(C(=O)COC(=O)/C=C/c2ccc(OC(F)F)cc2)c2ccccc2N1 | -5 | -5 | 11* | -1 | 95 | 0 | -1 | 3
CC[N+](CC)(CC(=O)Nc1c(C)cccc1C)Cc1ccccc1 | 0 | -4 | -1 | 0 | 103 | 0 | · | ·
O=C(COC(=O)/C=C/c1ccc(OC(F)F)cc1)NC(=O)NCc1ccccc1 | 13 | 2 | 6 | 0 | 93 | 0 | · | ·
Cc1n[nH]c(C)c1S(=O)(=O)N(CC(=O)N1CCc2ccccc21)c1ccc(C(C)C)cc1 | -28 | -5 | 13* | 0 | 99 | 1 | 8 | 7
COc1ccc(C(CNC(=O)c2ccc(S(=O)(=O)N3CC(C)CC(C)C3)cc2)N(C)C)cc1 (stereo unspecified) | 8 | 12 | -1 | 0 | 95 | -2 | · | ·
Cc1ccc2[nH]c3ccccc3c(=O)c2c1 | 19 | 0 | 0 | 2 | 96 | -1 | · | ·
COc1cc(OC)c(CN2CCc3c([nH]c4ccccc34)C2)cc1Br | -7 | 52 | 0 | 4 | 145 | -1 | · | ·
CCOC(=O)[C@@H]1[C@H]2COc3ccccc3[C@H]2N2C(=O)N(c3ccc(Cl)cc3)C(=O)[C@]12C | 1 | -15 | -1 | 0 | 94 | 1 | · | ·
O=C(CCc1nc2ccccc2c(=O)[nH]1)OCc1cccc(C(F)(F)F)c1 | 5 | 0 | 4 | 0 | 101 | -1 | · | ·
COC(=O)c1ccc(Cn2cnc3c(N)ncnc32)cc1 | -4 | 11 | 0 | 0 | 91 | 0 | · | ·
Cn1nc(C(=O)Nc2cccc(Cl)c2)cc1C(=O)Nc1cccc(Cl)c1 | 25 | -3 | 14* | -1 | 103 | 0 | 2 | 7
O=C(N[C@@H](Cc1ccccc1)C(=O)O)c1ccncc1 | 1 | 3 | -1 | 0 | 96 | -4 | · | ·
Cc1ccc(C(=O)N/N=C\c2ccc(-c3ccc(Cl)c(Cl)c3)o2)cn1 | -7 | 18 | 11* | -1 | 106 | -1 | 8.4* | 6

High-throughput results as filed in PubChem.
